Laboratory results taken from ChEMBL document CHEMBL1123291, “Modified di- and tripeptides of the C-terminal portion of oxytocin and vasopressin as possible cognition activation agents” (1986).

Key:
Assay type in all cases: functional
Rattus norvegicus [1] = test: Compound was tested for its ability (% reversal in rats) to reverse electroconvulsive shock-induced amnesia in rodents at a dose of 0.001 (mg/kg) administered intramuscularly (im)
Method in brief: (§1)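 Passive avoidance (step-through, lighted vs darkened compartment). […], ECS (20 mA, 1 s) was given transcorneally via saline-soaked electrodes, and maximal hindlimb extension was required. Drug was given im at selected doses 2 h post-training. One hour later, entry latency to the dark side was recorded, with 60 s counted as retention. At least 75% of ECS controls had to be amnesic. Replicates were mostly not run.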

Rattus norvegicus [2] = test: Ability (% reversal in rats) to reverse electroconvulsive shock-induced amnesia in rodents at a dose of 0.010 (mg/kg) administered intramuscularly (im); method in brief: as §1
Rattus norvegicus [3] = test: Ability (% reversal in rats) to reverse electroconvulsive shock-induced amnesia in rodents at a dose of 0.10 (mg/kg) (following intramuscular dosing); method in brief: as §1
Rattus norvegicus [4] = test: Compound was tested for its ability (% reversal in rats) to reverse electroconvulsive shock-induced amnesia in rodents at a dose of 1 (mg/kg) administered intramuscularly (im); method in brief: as §1
Rattus norvegicus [5] = test: Compound was tested for its ability (% reversal in rats) to reverse electroconvulsive shock-induced amnesia in rodents at a dose of 10 (mg/kg) administered intramuscularly (im); method in brief: as §1
Rattus norvegicus [6] = test: Compound was tested for its ability (% reversal in rats) to reverse electroconvulsive shock-induced amnesia in rodents at a dose of 100 (mg/kg) administered intramuscularly (im); method in brief: as §1
Rattus norvegicus [7] = test: Ability (% reversal in rats) to reverse electroconvulsive shock-induced amnesia in rodents at a dose of 0.0010 (mg/kg) (following i.m. administration); method in brief: as §1
Rattus norvegicus [8] = test: Compound was tested for its ability (% reversal in rats) to reverse electroconvulsive shock-induced amnesia in rodents at a dose of 1 (mg/kg) administered intramuscularly (im).; method in brief: as §1
Rattus norvegicus [9] = test: Compound was tested for its ability (% reversal in rats) to reverse electroconvulsive shock-induced amnesia in rodents at a dose of 0.032 (mg/kg) administered intramuscularly (im); method in brief: as §1
Rattus norvegicus [10] = test: Compound was tested for its ability (% reversal in rats) to reverse electroconvulsive shock-induced amnesia in rodents at a dose of 10 (mg/kg) administered intramuscularly (im).; method in brief: as §1
Rattus norvegicus [11] = test: Compound was tested for its ability (% reversal in rats) to reverse electroconvulsive shock-induced amnesia in rodents at a dose of 50 (mg/kg) administered intramuscularly (im); method in brief: as §1
Mus musculus [12] = test: Compound was tested for its ability (% reversal in mice) to reverse electroconvulsive shock-induced amnesia in rodents at a dose of 0.1 (mg/kg) administered intramuscularly (im); method in brief: as §1
Mus musculus [13] = test: Compound was tested for its ability (% reversal in mice) to reverse electroconvulsive shock-induced amnesia in rodents at a dose of 1 (mg/kg) administered intramuscularly (im); method in brief: as §1
Mus musculus [14] = test: Compound was tested for its ability (% reversal in mice) to reverse electroconvulsive shock-induced amnesia in rodents at a dose of 10 (mg/kg) administered intramuscularly (im); method in brief: as §1
Rattus norvegicus [15] = test: Compound was tested for its ability (% reversal in rats) to reverse electroconvulsive shock-induced amnesia in rodents at a dose of 0.1 (mg/kg) administered intramuscularly (im); method in brief: as §1
Mus musculus [16] = test: Compound was tested for its ability (% reversal in mice) to reverse electroconvulsive shock-induced amnesia in rodents at a dose of 100 (mg/kg) administered intramuscularly (im); method in brief: as §1
Rattus norvegicus [17] = test: Compound was tested for its ability (% reversal in rats) to reverse electroconvulsive shock-induced amnesia in rodents at a dose of 0.0010 (mg/kg) administered intramuscularly (im).; method in brief: as §1
Rattus norvegicus [18] = test: Compound was tested for its ability (% reversal in rats) to reverse electroconvulsive shock-induced amnesia in rodents at a dose of 0.010 (mg/kg) administered intramuscularly (im).; method in brief: as §1
Rattus norvegicus [19] = test: Compound was tested for its ability (% reversal in rats) to reverse electroconvulsive shock-induced amnesia in rodents at a dose of 0.10 (mg/kg) administered intramuscularly (im).; method in brief: as §1
Rattus norvegicus [20] = test: Compound was tested for its ability (% reversal in rats) to reverse electroconvulsive shock-induced amnesia in rodents at a dose of 0.0001 (mg/kg) administered intramuscularly (im); method in brief: as §1
Rattus norvegicus [21] = test: Compound was tested for its ability (% reversal in rats) to reverse electroconvulsive shock-induced amnesia in rodents at a dose of 100 (mg/kg) administered intramuscularly (im).; method in brief: as §1
Mus musculus [22] = test: Ability to reverse electroconvulsive shock-induced amnesia in rodents following 1 ug/kg i.m. administration.; method in brief: as §1
Mus musculus [23] = test: Ability to reverse electroconvulsive shock-induced amnesia in rodents following 0.01 mg/kg i.m. administration.; conditions: route intramuscular; method in brief: as §1
Mus musculus [24] = test: Ability to reverse electroconvulsive shock-induced amnesia in rodents following 0.1 mg/kg i.m. administration.; conditions: route intramuscular; method in brief: as §1
Rattus norvegicus [25] = test: Compound was tested for its ability (% reversal in rats) to reverse electroconvulsive shock-induced amnesia in rodents at a dose of 0.00010 (mg/kg) administered intramuscularly (im); method in brief: as §1
Rattus norvegicus [26] = test: Compound was tested for its ability (% reversal in rats) to reverse electroconvulsive shock-induced amnesia in rodents at a dose of 1(mg/kg) administered intramuscularly (im); method in brief: as §1

| Compound | Reversal (Rattus norvegicus [2]) | Reversal (Rattus norvegicus [3]) | Reversal (Rattus norvegicus [4]) | Reversal (Rattus norvegicus [5]) | Reversal (Rattus norvegicus [6]) | Reversal (Rattus norvegicus [7]) | further results |
| --- | --- | --- | --- | --- | --- | --- | --- |
| CC(C)CC1CN(C[C@H](CC(C)C)NC(=O)[C@@H]2CCCN2C(=O)OCc2ccccc2)CC(=O)N1 (stereo partly specified) | 17% | 50% | 0% | 0% | 80% |  | Reversal (Rattus norvegicus [1]): 17% |
| CC(C)CC(CNCC(=O)O)NC(=O)C1CCC(=O)N1 (stereo unspecified) | 33% | 33% |  | 0% | 50% | 33% | Reversal (Rattus norvegicus [8]): 66% |
| CC(C)CC(CS(=O)(=O)CC(=O)O)NC(=O)C1CCCN1C(=O)OCc1ccccc1 (stereo unspecified) |  | 0% |  |  |  | 50% | Reversal (Rattus norvegicus [9]): 66% |
| CC(C)CC(CSCC(=O)O)NC(=O)C1CCC(=O)N1C(=O)OCc1ccccc1 (stereo unspecified) | 33% | 0% | 0% |  | 0% | 33% | Reversal (Rattus norvegicus [10]): 0% |
| Cc1ccc(S(=O)(=O)N2CCCC2CNC(CNCC(=O)O)CC(C)C)cc1 (stereo unspecified) | 0% | 40% |  | 80% |  | 0% | Reversal (Rattus norvegicus [8]): 20%; Reversal (Rattus norvegicus [11]): 0% |
| CC(C)CC(CSCC(=O)O)NC(=O)C1CC(=O)CN1C(=O)OCc1ccccc1 (stereo unspecified) | 50% |  | 100% | 80% |  | 17% | Reversal (Mus musculus [12]): 17%; Reversal (Mus musculus [13]): 17%; Reversal (Mus musculus [14]): 0%; Reversal (Rattus norvegicus [15]): 83% |
| NC(=O)COCC(Cc1ccccc1)NC(=O)C1CCCN1C(=O)OCc1ccccc1 (stereo unspecified) | 11% | 0% | 25% |  | 25% | 11% | Reversal (Mus musculus [13]): 20%; Reversal (Mus musculus [14]): 59%; Reversal (Mus musculus [16]): 71%; Reversal (Rattus norvegicus [10]): 42% |
| CC(C)CC(/C=C/CC(N)=O)NC(=O)C1CCC(=O)N1 (stereo unspecified) |  |  |  |  |  |  | Reversal (Rattus norvegicus [17]): 11%; Reversal (Rattus norvegicus [18]): 0%; Reversal (Rattus norvegicus [19]): 44% |
| CC(C)CC(N)CN1CC(=O)NC(CC(C)C)C1 (stereo unspecified) | 83% | 66% | 20% | 0% | 24% | 50% | Reversal (Rattus norvegicus [20]): 82% |
| CC(C)C[C@@H](CNCC(N)=O)NC(=O)[C@@H]1CCCN1C(=O)OCc1ccccc1 | 43% | 43% | 0% | 0% |  | 43% | Reversal (Rattus norvegicus [21]): 0% |
| COc1ccc(C(=O)N2CCCC2C(=O)NC(CSCC(=O)O)CC(C)C)cc1 (stereo unspecified) |  | 60% |  |  |  | 40% | Reversal (Mus musculus [22]): 12%; Reversal (Mus musculus [23]): 50%; Reversal (Mus musculus [24]): 12%; Reversal (Rattus norvegicus [18]): 0% |
| O=C1COCC2CCCN12 (stereo unspecified) | 33% | 33% |  |  |  | 0% | Reversal (Mus musculus [13]): 58%; Reversal (Mus musculus [14]): 77%; Reversal (Mus musculus [16]): 63% |
| CC(C)CC(CSCC(N)=O)NC(=O)C1CCCN1C(=O)OCc1ccccc1 (stereo unspecified) |  | 50% |  |  |  | 66% | Reversal (Rattus norvegicus [25]): 0%; Reversal (Rattus norvegicus [18]): 33% |
| CC(C)CC(NCC1CCCN1C(=O)OCc1ccccc1)C(=O)NCC(N)=O (stereo unspecified) | 0% | 0% | 80% | 60% | 60% | 11% | Reversal (Mus musculus [13]): 85%; Reversal (Mus musculus [14]): 67%; Reversal (Mus musculus [16]): 57% |
| CC(C)CC(CNCC(=O)O)NCC1CCCN1C(=O)OCc1ccccc1 (stereo unspecified) | 20% | 14% |  | 0% | 40% | 0% | Reversal (Rattus norvegicus [26]): 10% |
